Compounds with a hit are over-represented: about 2.4% of the library has one in this group of screens.
MT stabilizer: microtubule stabilizers in HeLa cells; HeLa tubulin immunostaining HCS, 24 h; share of cells brighter than vehicle mean+2SD; % tubulin-high responders, % at 10 µM; 0.83% of 200,000 active;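 active = plate Z-score above 3 for both tubulin-high and condensed-nucleus cell shares, with cell loss under 80%, at 10 µM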;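 note: anti alpha tubulin signal scored within the nucleus-defined area of each cell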
EP2 mod: EP2 receptor (human) modulation. P43116. EP2-expressing cells, cAMP HTRF FRET, PGE2 co-stimulation. induction, % at 25 µM. 0.83% of 260,000 active. AID 940;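 active = compounds whose cAMP rise, as percent of the full-agonist control response, exceeds 60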;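 note: rat C6 glioma line stably carrying human EP2 under a CMV promoter; the protocol text gives 20 µM as final concentration; 100% = response of wells given 1 µM PGE2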
Target sequence (P43116 whole entry, looked up): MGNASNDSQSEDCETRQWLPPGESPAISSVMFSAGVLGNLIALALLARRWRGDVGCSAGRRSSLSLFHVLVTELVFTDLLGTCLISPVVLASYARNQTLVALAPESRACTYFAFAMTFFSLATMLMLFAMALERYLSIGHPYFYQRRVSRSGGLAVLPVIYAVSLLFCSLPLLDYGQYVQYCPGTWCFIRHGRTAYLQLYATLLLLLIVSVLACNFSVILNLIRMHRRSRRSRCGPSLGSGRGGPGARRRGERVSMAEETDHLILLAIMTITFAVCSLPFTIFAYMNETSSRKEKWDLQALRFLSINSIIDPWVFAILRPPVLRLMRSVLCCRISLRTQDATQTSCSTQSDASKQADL
Efa HMGR inh: E. faecalis class II HMG-CoA reductase inhibition; purified E. faecalis HMGR, NADPH absorbance 340 nm kinetic; inhibition, % at 10 µM; 0.41% of 190,000 active;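 active = inhibition above a set limit, the median over all tested compounds plus 3 SD, cut at about 9.5% in these data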;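 note: enzyme runs in reverse so mevalonate oxidation gives rising NADPH absorbance; 0% = complete reaction with DMSO and 100% = background rate lacking mevalonate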
PGE2 EP2 inh: blocks the human prostaglandin E2 receptor EP2; P43116; C6 glioma cells expressing human EP2, cAMP TR-FRET; cells stimulated with saturating PGE2; inhibition, % at 25 µM; 0.52% of 260,000 active; AID 1422;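 active = percent inhibition above 40 after rounding to a whole number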;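 note: rat C6 glioma host cells with rolipram phosphodiesterase inhibitor present; the protocol text gives 20 µM as final concentration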
Tb hexokinase: blocks Trypanosoma brucei hexokinase 1 activity. inhibition, % at 10 µM. recombinant TbHK1, G6PDH-coupled NADH A340. 0.11% of 220,000 active;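 active = inhibition of 50% or more in the single-dose primary screen; inactive = inhibition below 50%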
bCat nuc transl: modulators of beta-catenin nuclear translocation; HeLa beta-catenin nuclear translocation, immunofluorescence imaging; nuclear translocation activity, % at 5 µM; 0.3% of 190,000 active;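 active = nuclear translocation activity above 50% at 5 µM, with a well cell count of 50 or more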;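 note: per-cell ratio of nuclear to cytoplasmic median beta-catenin stain intensity; plate controls were DMSO negative control for no effect and GSK-3 inhibitor IX positive control for full effect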
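assay system = human HeLa cells, endogenous beta-catenin | times = compound treatment 24 h, 37°C, 5% CO2 | detection = Anti-beta-catenin immunofluorescence on PFA-fixed, Triton-permeabilized cells, DAPI nuclei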
The depositor's hits bear a star; . = no result shown.

SMILES	MT stabilizer	EP2 mod	Efa HMGR inh	PGE2 EP2 inh	Tb hexokinase	bCat nuc transl
COc1cc(NC(=S)NC(=O)c2c(OC)cccc2OC)ccc1NC(=O)c1cccs1	21*	8	-10	10	-3	1
CCN(CC)C(=O)C1(P(=O)(c2ccccc2)c2ccccc2)CCC1	.	21	.	10	-1	1
CCN1/C(=C/c2ccc3cc(C)cc(C)c3[n+]2CC)Sc2cc(C)ccc21	13	-49	-5	110*	20	3
COc1ccccc1N1CCN(C(=O)c2ccc3nc[nH]c3c2)CC1	4	35	-2	14	-4	1
COc1cc(NS(=O)(=O)c2ccc(Nc3nc(-c4cccc([N+](=O)[O-])c4)cs3)cc2)nc(OC)n1	5	-67	-4	45*	3	-1
C=CCSc1nc2ccccc2c(=O)n1CCc1ccccc1	.	70*	.	10	.	.
COc1ccc(CC(=O)N2CCC[C@@H]2Cn2nc(-c3cccs3)ccc2=O)cc1	.	-13	.	10	.	.
COc1ccc(C(=O)NN(C)c2nc(-c3ccccc3)nnc2C(F)(F)F)cc1	3	5	3	.	3	1
N#CC1c2ccccc2C=CN1C(=O)c1ccccc1 (stereo not given)	.	-1	.	2	0	1
CCOC(=O)c1c(NC(=O)COc2cccc3c2CCN(CC)C3=O)sc2c1CCC2	2	64*	2	11	0	.
O=c1[nH]c(=S)n(-c2ccccc2F)c(O)c1/C=C1\C=Nc2ccccc21	.	-99	.	116*	.	.
O=C1CCc2cc(S(=O)(=O)N3CCCC(CN4CCCC4)C3)ccc2N1 (stereo not given)	.	-16	.	7	.	.
CCOC(=O)c1c2c(n3ccccc13)C(=O)c1ccccc1C2=O	.	-42	.	46*	.	.
COC(=O)CSc1nc2c(c(-c3ccc(O)cc3)c1C#N)CCCC2	2	62*	-4	3	4	1
CCN(CC)c1c(-c2ccccc2)c2cc(C)ccc2[nH]c1=O	2	61*	-11	10	-4	-2
COc1ccc(-c2ccc(SCC(=O)N3C(C)CCCC3C)nn2)cc1OC (stereo not given)	.	-15	.	12	.	.
COc1ccc2[nH]c(=O)c(C3C(C#N)=C(N)OC(C)=C3C(=O)OC(C)(C)C)cc2c1 (stereo not given)	.	-25	.	8	.	.
COc1ccc(-c2c(C)nn3c(N4CCOCC4)c(C)c(C)nc23)cc1	.	-8	.	.	.	.
O=C(Nc1cccc(S(=O)(=O)Nc2ccc(Cl)cc2)c1)c1ccc(Cl)nc1	6	-18	-3	5	-2	2
CC(=NCCc1c(C)[nH]c2ccc(OC(F)(F)F)cc12)C1=C(O)CC(c2ccccc2)CC1=O (stereo not given)	13*	8	12*	7	-4	2
N#Cc1ccccc1Cn1cc(C#N)c2ccccc21	3	3	-1	8	4	-3
O=C(Cn1nc2n(Cc3ccccc3F)c3ccccc3n2c1=O)N1CCOCC1	.	14	.	.	.	.
CCN(CC)c1ccc(/C=c2/sc3nnc(-c4ccccc4C)n3c2=O)cc1	3	12	-1	48*	11	.
Cc1ccc(Oc2ccc(S(=O)(=O)N3CCOCC3)cc2C(N)=O)c(-n2nc3ccccc3n2)c1	27*	29	-4	15	-3	0
CS(=O)(=O)N(CC(N)=O)c1cccc(Br)c1	5	15	17*	19	2	-4
SMILES	MT stabilizer	EP2 mod	Efa HMGR inh	PGE2 EP2 inh	Tb hexokinase	bCat nuc transl
CN(C)CCCN1CCC2(CCC(C(C)(C)C)CC2)CC1	.	22	.	51*	.	.
Cc1cc(C(=O)COC(=O)c2nccnc2N)c(C)n1C	4	7	-7	9	-12	-1
COc1ccc(C[C@H]2COC(=O)[C@@H]2Cc2ccc(OC3OC(CO)C(O)C(O)C3O)c(OC)c2)cc1OC (stereo not given in full)	3	17	20*	9	1	.
CCN(Cc1cc2cc(C)ccc2[nH]c1=O)C(=O)c1cc(OC)cc(OC)c1	.	11	.	5	.	.
COc1cc2c(cc1OC)C(C)N(C(=O)c1cccs1)CC2 (stereo not given)	24*	-1	-8	0	1	0
Cc1ccc(C)c2nc3sc(C(=O)N4CCOCC4)c(N)c3cc12	28*	-63	-4	16	-6	43
COc1ccc(C2(C(=O)NCc3nc(-c4ccc(C)cc4)n[nH]3)CC2)cc1	.	-77	.	6	.	.
O=C1OCCC/C1=C\c1ccc2c(c1)OCO2	.	82*	.	6	-14	-1
COc1ccc(S(=O)(=O)Cc2ccc(C(=O)N3CCN(c4cccc(C)c4)C(C)C3)o2)cc1 (stereo not given)	24*	-8	-10	18	-6	.
CC(=O)NC(c1cccc([N+](=O)[O-])c1)c1c(OC(C)=O)ccc2ccccc12 (stereo not given)	5	12	-2	11	-7	.
Brc1cc2c(cc1Cn1c(-c3cncs3)nc3ccccc31)OCO2	2	50	-4	7	-1	1
CCOC(=O)CSc1nc2c(sc(=S)n2-c2ccc(OCC)cc2)c(=O)[nH]1	4	55	-1	14	-11	-1
O=C(O)CCC(=O)N1N=C(c2ccc(Br)cc2)CC1c1cccs1 (stereo not given)	3	-11	-1	6	-4	0
COc1ccc(OCc2nnc(SCC(=O)c3ccc(OC)cc3)n2N)cc1	.	-27	.	9	.	.
CCCc1nc2c(=O)n(C)c(=O)nc-2n(C)n1	20*	-34	-1	12	7	3
Nc1ccc(N=Nc2ccc(-c3ccc(O)cc3)cc2)c2ccc(S(=O)(=O)O)cc12	.	-22	.	49*	.	.
CCN(CC)CCCNC(=S)N(CCO)Cc1cc2ccc(C)c(C)c2[nH]c1=O	.	-2	.	8	.	.
Cc1cc(C)cc(NS(=O)(=O)c2ccc(NC(=S)NC(=O)c3cccs3)cc2)c1	4	-87	-4	42*	12	-2
CCCS(=O)(=O)Nc1c(C(=O)OC)[nH]c2ccccc12	4	20	-5	10	-6	3
CCCCCCOc1ccccc1C(N)=O	.	18	.	16	.	.
Cc1ccc(N(C(=O)Cc2cccs2)C(C(=O)NC2CCCC2)c2cccs2)cc1 (stereo not given)	.	80*	.	11	.	.
COc1cc(S(=O)(=O)N(CCc2ccc(F)cc2)Cc2ccco2)ccc1-n1cnnn1	.	-3	.	6	.	.
CCNc1nc(NC(C)C)nc(SCCOC(=O)c2ccccc2)n1	3	61*	-4	4	2	-2
Cc1ccccc1Cn1cc(/C=N/n2cnnc2)c2ccccc21	3	64*	3	7	-24	1
O=C(N1CCOCC1)N1CCCC(c2ncncc2-c2ccncc2)C1 (stereo not given)	.	-9	.	.	.	.
Cc1cccc(N(CC(=O)NC2CCCC2)C(=O)CCC(=O)Nc2nccs2)c1	.	-1	.	10	.	.
CCCC(c1nnnn1CC1CCCO1)N(Cc1cc2ccc(C)cc2[nH]c1=O)C1CCCCC1 (stereo not given)	.	15	.	8	.	.

Compound activity as filed in PubChem BioAssay.
